# Key:
# Pseudomonas aeruginosa [1] = test: Antimicrobial activity against Pseudomonas aeruginosa PAO1 harboring pUCP carrying VIM-1 gene by Etest method; type: functional
# Method in brief: (§1)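 Etest MICs of piperacillin, piperacillin-tazobactam, ceftazidime, cefepime, cefotaxime, aztreonam, imipenem and meropenem, run per manufacturer's recommendations. Strains were E. coli XL1-Blue or P. aeruginosa PAO1 carrying pUCP24-derived plasmids with blaVIM-1 or blaVIM-13 (cloned by EcoRI) inserted in the lacZ-promoter orientation. E. coli transformants were selected on 10 μg/ml gentamicin MacConkey agar; PAO1 electroporants were selected on 50 μg/ml gentamicin LB agar.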
# Pseudomonas aeruginosa [2] = test: Antimicrobial activity against Pseudomonas aeruginosa PAO1 by Etest method; type: functional
# Pseudomonas aeruginosa [3] = test: Antimicrobial activity against Pseudomonas aeruginosa isolate PA-SL2 harboring blaVIM-13 gene by Etest method; type: functional
# Pseudomonas aeruginosa [4] = test: Antimicrobial activity against Pseudomonas aeruginosa isolate PA-SD2 harboring blaVIM-1 gene by Etest method; type: functional
# Pseudomonas aeruginosa [5] = test: Antimicrobial activity against Pseudomonas aeruginosa PAO1 harboring pUCP carrying VIM-13 gene by Etest method; type: functional; method in brief: as §1
# Escherichia coli [6] = test: Antimicrobial activity against Escherichia coli XL1-Blue by Etest method; type: functional
# Escherichia coli [7] = test: Antimicrobial activity against Escherichia coli XL1-Blue harboring pUCP carrying VIM-1 gene by Etest method; type: functional; method in brief: as §1
# Escherichia coli [8] = test: Antimicrobial activity against Escherichia coli XL1-Blue harboring pUCP carrying VIM-13 gene by Etest method; type: functional; method in brief: as §1
# Escherichia coli [9] = test: Antimicrobial activity against Escherichia coli XL1-Blue harboring pGEM-T carrying aacA4 gene by Etest method; type: functional
# Escherichia coli [10] = test: Antimicrobial activity against Escherichia coli XL1-Blue harboring pGEM-T carrying aacA4 Ala108Thr mutant gene by Etest method; type: functional
# [11] = biological target: Class B carbapenemase VIM-13 (Pseudomonas aeruginosa, UniProt Q2HY42); test: Inhibition of Pseudomonas aeruginosa VIM-13 beta-lactamase after 10 mins
# Method in brief: (§2)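 Zn2+-removal inactivation of purified VIM-1 or VIM-13, tested with varied concentrations of EDTA, dipicolinic acid or 1,10-o-phenanthroline. Enzyme and chelator were incubated 10 min at 20°C in 50 mM HEPES pH 7.5 with 20 μg/ml BSA, then 100 μM imipenem hydrolysis was measured as the reporter. IC50 is the chelator level halving hydrolytic activity.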
# Beta-lactamase VIM-1 = Beta-lactamase VIM-1 (Pseudomonas aeruginosa, UniProt Q9XAY4); test: Inhibition of Pseudomonas aeruginosa VIM-1 beta-lactamase after 10 mins; method in brief: as §2
# [12] = system: C[C@@H](O)[C@H]1C(=O)N2C(C(=O)O)=C(S[C@@H]3CN[C@H](C(=O)N(C)C)C3)[C@H](C)[C@H]12; test: (§3) Ratio of Kcat to Km for Pseudomonas aeruginosa VIM-1 beta-lactamase
# Method in brief: (§4)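 GST-fused VIM-1 lacking signal peptide, purified, dialyzed in 50 mM HEPES pH 7.5 with 50 μM ZnSO4. Beta-lactam hydrolysis followed spectrophotometrically at 25°C in 50 mM HEPES pH 7.5, 50 μM ZnSO4, 20 μg/ml BSA.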
# [13] = system: CC(=O)OCC1=C(C(=O)O)N2C(=O)[C@@H](NC(=O)Cc3cccs3)[C@H]2SC1; test: as §3; method in brief: as §4
# [14] = system: CC(C)(O/N=C(\C(=O)N[C@@H]1C(=O)N2C(C(=O)[O-])=C(C[n+]3ccccc3)CS[C@H]12)c1csc(N)n1)C(=O)O; test: as §3; method in brief: as §4
# [15] = system: CCN1CCN(C(=O)N[C@@H](C(=O)N[C@@H]2C(=O)N3[C@@H]2SC(C)(C)[C@@H]3C(=O)O)c2ccccc2)C(=O)C1=O; test: as §3; method in brief: as §4
# [16] = system: CC1(C)S[C@@H]2[C@H](NC(=O)[C@H](N)c3ccccc3)C(=O)N2[C@H]1C(=O)O; test: as §3; method in brief: as §4
# [17] = system: C[C@@H](O)[C@H]1C(=O)N2C(C(=O)O)=C(S[C@@H]3CN[C@H](C(=O)N(C)C)C3)[C@H](C)[C@H]12; test: (§5) Activity of Pseudomonas aeruginosa VIM-1 beta-lactamase; method in brief: as §4
# [18] = system: CC(=O)OCC1=C(C(=O)O)N2C(=O)[C@@H](NC(=O)Cc3cccs3)[C@H]2SC1; test: as §5; method in brief: as §4
# [19] = system: CC1(C)S[C@@H]2[C@H](NC(=O)Cc3ccccc3)C(=O)N2[C@H]1C(=O)O; test: as §5; method in brief: as §4
# [20] = system: CC(C)(O/N=C(\C(=O)N[C@@H]1C(=O)N2C(C(=O)[O-])=C(C[n+]3ccccc3)CS[C@H]12)c1csc(N)n1)C(=O)O; test: as §5; method in brief: as §4
# [21] = system: CO/N=C(\C(=O)N[C@@H]1C(=O)N2C(C(=O)O)=C(COC(N)=O)CS[C@H]12)c1ccco1; test: as §5; method in brief: as §4
# [22] = system: CCN1CCN(C(=O)N[C@@H](C(=O)N[C@@H]2C(=O)N3[C@@H]2SC(C)(C)[C@@H]3C(=O)O)c2ccccc2)C(=O)C1=O; test: as §5; method in brief: as §4
# [23] = system: CO/N=C(\C(=O)N[C@@H]1C(=O)N2C(C(=O)O)=C(COC(C)=O)CS[C@H]12)c1csc(N)n1; test: as §5; method in brief: as §4
# [24] = system: CC1(C)S[C@@H]2[C@H](NC(=O)[C@H](N)c3ccccc3)C(=O)N2[C@H]1C(=O)O; test: as §5; method in brief: as §4
molecule,measurement,setting,value
CO/N=C(\C(=O)N[C@@H]1C(=O)N2C(C(=O)[O-])=C(C[N+]3(C)CCCC3)CS[C@H]12)c1csc(N)n1,MIC,Pseudomonas aeruginosa [1],> 256 µg/mL
same,MIC,Pseudomonas aeruginosa [2],1 µg/mL
same,MIC,Pseudomonas aeruginosa [3],32 µg/mL
same,MIC,Pseudomonas aeruginosa [4],> 256 µg/mL
same,MIC,Pseudomonas aeruginosa [5],64 µg/mL
same,MIC,Escherichia coli [6],0.19 µg/mL
same,MIC,Escherichia coli [7],12 µg/mL
same,MIC,Escherichia coli [8],1 µg/mL
NCC[C@H](O)C(=O)N[C@@H]1C[C@H](N)[C@@H](O[C@H]2O[C@H](CN)[C@@H](O)[C@H](O)[C@H]2O)[C@H](O)[C@H]1O[C@H]1O[C@H](CO)[C@@H](O)[C@H](N)[C@H]1O [AMIKACIN],MIC,Pseudomonas aeruginosa [3],16 µg/mL
same,MIC,Escherichia coli [9],0.75 µg/mL
same,MIC,Pseudomonas aeruginosa [4],3 µg/mL
same,MIC,Escherichia coli [10],0.75 µg/mL
same,MIC,Escherichia coli [6],0.75 µg/mL
C[C@H]1[C@H](NC(=O)/C(=N\OC(C)(C)C(=O)O)c2csc(N)n2)C(=O)N1S(=O)(=O)O [AZTREONAM],MIC,Pseudomonas aeruginosa [1],1.5 µg/mL
same,MIC,Pseudomonas aeruginosa [2],1 µg/mL
same,MIC,Pseudomonas aeruginosa [3],4 µg/mL
same,MIC,Pseudomonas aeruginosa [4],24 µg/mL
same,MIC,Pseudomonas aeruginosa [5],1.5 µg/mL
same,MIC,Escherichia coli [6],0.19 µg/mL
same,MIC,Escherichia coli [7],0.125 µg/mL
same,MIC,Escherichia coli [8],0.125 µg/mL
CO/N=C(\C(=O)N[C@@H]1C(=O)N2C(C(=O)O)=C(COC(C)=O)CS[C@H]12)c1csc(N)n1 [CEFOTAXIME],MIC,Pseudomonas aeruginosa [1],> 256 µg/mL
same,MIC,Pseudomonas aeruginosa [2],16 µg/mL
same,MIC,Pseudomonas aeruginosa [3],> 256 µg/mL
same,MIC,Pseudomonas aeruginosa [4],> 256 µg/mL
same,MIC,Pseudomonas aeruginosa [5],> 256 µg/mL
same,MIC,Escherichia coli [6],0.19 µg/mL
same,MIC,Escherichia coli [7],> 256 µg/mL
same,MIC,Escherichia coli [8],> 256 µg/mL
CC(C)(O/N=C(\C(=O)N[C@@H]1C(=O)N2C(C(=O)[O-])=C(C[n+]3ccccc3)CS[C@H]12)c1csc(N)n1)C(=O)O [CEFTAZIDIME],MIC,Pseudomonas aeruginosa [1],> 256 µg/mL
same,MIC,Pseudomonas aeruginosa [2],1 µg/mL
same,MIC,Pseudomonas aeruginosa [3],32 µg/mL
same,MIC,Pseudomonas aeruginosa [4],> 256 µg/mL
same,MIC,Pseudomonas aeruginosa [5],128 µg/mL
same,MIC,Escherichia coli [6],0.38 µg/mL
same,MIC,Escherichia coli [7],32 µg/mL
same,MIC,Escherichia coli [8],6 µg/mL
O=C(O)c1cn(C2CC2)c2cc(N3CCNCC3)c(F)cc2c1=O [CIPROFLOXACIN],MIC,Pseudomonas aeruginosa [3],> 32 µg/mL
same,MIC,Escherichia coli [9],0.064 µg/mL
same,MIC,Pseudomonas aeruginosa [4],> 32 µg/mL
same,MIC,Escherichia coli [10],0.064 µg/mL
same,MIC,Escherichia coli [6],0.064 µg/mL
O=C(O)c1cccc(C(=O)O)n1 [DIPICOLINIC ACID],IC50,[11],48 µM
same,IC50,Beta-lactamase VIM-1,41.6 µM
O=C(O)CN(CCN(CC(=O)O)CC(=O)O)CC(=O)O [EDETIC ACID],IC50,[11],253 µM
same,IC50,Beta-lactamase VIM-1,9.3 µM
C[C@@H](O)[C@H]1C(=O)N2C(C(=O)O)=C(SCCNC=N)C[C@H]12 [IMIPENEM ANHYDROUS],MIC,Pseudomonas aeruginosa [1],> 32 µg/mL
same,MIC,Pseudomonas aeruginosa [2],1.5 µg/mL
same,MIC,Pseudomonas aeruginosa [3],24 µg/mL
same,MIC,Pseudomonas aeruginosa [4],> 32 µg/mL
same,MIC,Pseudomonas aeruginosa [5],> 32 µg/mL
same,MIC,Escherichia coli [6],0.25 µg/mL
same,MIC,Escherichia coli [7],1 µg/mL
same,MIC,Escherichia coli [8],1 µg/mL
C[C@@H](O)[C@H]1C(=O)N2C(C(=O)O)=C(S[C@@H]3CN[C@H](C(=O)N(C)C)C3)[C@H](C)[C@H]12 [MEROPENEM],MIC,Pseudomonas aeruginosa [1],> 32 µg/mL
same,MIC,Pseudomonas aeruginosa [2],0.38 µg/mL
same,MIC,Pseudomonas aeruginosa [3],12 µg/mL
same,MIC,Pseudomonas aeruginosa [4],> 32 µg/mL
same,MIC,Pseudomonas aeruginosa [5],> 32 µg/mL
same,MIC,Escherichia coli [6],0.064 µg/mL
same,MIC,Escherichia coli [7],0.25 µg/mL
same,MIC,Escherichia coli [8],0.19 µg/mL
c1cnc2c(c1)ccc1cccnc12 [PHENANTHROLINE],IC50,[11],69.3 µM
same,IC50,Beta-lactamase VIM-1,73 µM
NC[C@H]1O[C@H](O[C@H]2[C@H](O)[C@@H](O[C@H]3O[C@H](CO)[C@@H](O)[C@H](N)[C@H]3O)[C@H](N)C[C@@H]2N)[C@H](N)C[C@@H]1O [TOBRAMYCIN],MIC,Pseudomonas aeruginosa [3],48 µg/mL
same,MIC,Escherichia coli [9],2 µg/mL
same,MIC,Pseudomonas aeruginosa [4],16 µg/mL
same,MIC,Escherichia coli [10],2 µg/mL
same,MIC,Escherichia coli [6],0.25 µg/mL
Beta-lactamase VIM-1 (Pseudomonas aeruginosa) (from UniProt Q9XAY4),kcat/Km,[12],280000 M⁻¹ s⁻¹
same,kcat/Km,[13],3.3e+06 M⁻¹ s⁻¹
same,kcat/Km,[14],3.7 M⁻¹ s⁻¹
same,kcat/Km,[15],270000 M⁻¹ s⁻¹
same,kcat/Km,[16],180000 M⁻¹ s⁻¹
same,Km,[17],72 µM
same,kcat,[17],20 s⁻¹
same,Km,[18],135 µM
same,kcat,[18],449 s⁻¹
same,Km,[19],1300 µM
same,kcat,[19],418 s⁻¹
same,Km,[20],1130 µM
same,kcat,[20],42 s⁻¹
same,Km,[21],148 µM
same,kcat,[21],239 s⁻¹
same,Km,[22],1380 µM
same,kcat,[22],374 s⁻¹
same,Km,[23],285 µM
same,kcat,[23],204 s⁻¹
same,Km,[24],1740 µM
same,kcat,[24],307 s⁻¹
GENTAMICIN,MIC,Pseudomonas aeruginosa [3],> 256 µg/mL
same,MIC,Escherichia coli [9],1 µg/mL
same,MIC,Pseudomonas aeruginosa [4],48 µg/mL
same,MIC,Escherichia coli [10],1 µg/mL
same,MIC,Escherichia coli [6],0.19 µg/mL

# — ChEMBL document CHEMBL1275500, “Characterization of the new metallo-beta-lactamase VIM-13 and its integron-borne gene from a Pseudomonas aeruginosa clinical isolate in Spain” (Antimicrob Agents Chemother, 2008)
